The results in this text go back to ChEMBL document CHEMBL1138193, “Synthesis and biological activity of 7-phenyl-6,9-dihydro-3H-pyrrolo[3,2-f]quinolin-9-ones: a new class of antimitotic agents devoid of aromatase activity” (J Med Chem, 2006).

The test system of series [1] is HepG2. Put plainly: Cytotoxicity against human HepG2 cells by MTT assay. Format: functional, cell-based. In outline: (§1)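 MTT colorimetric proliferation assay on human and murine tumour cell lines. Compounds tested over 50 to 0.1 µM; IC50 calculated from the concentration response.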
A general note: Formazan colour is commonly taken as a measure of viable cells.

Another series concerns NCI-H295R. Put plainly: Cytotoxicity against human H295R cells by MTT assay. Type of series: functional, cell-based. Summed up: as §1
The subject of series [2] is OVCAR-3. Put plainly: Cytotoxicity against human Ovcar3 cells by MTT assay. Type of series: functional, cell-based. Summed up: as §1
The next series concerns MCF7. Briefly: Cytotoxicity against human MCF7 cells by MTT assay. Type of series: functional, cell-based. In outline: as §1
A further series concerns ARO. Briefly: Cytotoxicity against human Aro cells by MTT assay. Format: functional, cell-based. Summed up: as §1
A further series concerns A549. Put plainly: Cytotoxicity against human A549 cells by MTT assay. Format: functional, cell-based.
The subject of another series is HT-29. Put plainly: Cytotoxicity against human HT29 cells by MTT assay. Format: functional, cell-based. Summed up: as §1
Another series deals with PT-45. Briefly: Cytotoxicity against human PT45 cells by MTT assay. Type of series: functional, cell-based. In outline: as §1
In the next series the test system is 4T1. Put plainly: Cytotoxicity against mouse 4T1 cells by MTT assay. Type of series: functional, cell-based. In outline: as §1
A further series concerns BNL. Briefly: Cytotoxicity against mouse BNL cells by MTT assay. Type of series: functional, cell-based. In outline:
as §1

Another series has as its system HeLa. Briefly: Cytotoxicity against human HeLa cells by MTT assay. Format: functional, cell-based. In outline: as §1
Series [3] concerns HepG2. Briefly: Cell cycle arrest at G2/M phase in HepG2 cells at 5-10 uM. Type of series: functional, Homo sapiens.
In series [4] the test system is OVCAR-3. Put plainly: Cell cycle arrest at G2/M phase in Ovcar3 cells at 5-10 uM. Type of series: functional, Homo sapiens.
Series [5] addresses T1, Aromatase (Homo sapiens, UniProt P11511).
T1 sequence (P11511 whole entry): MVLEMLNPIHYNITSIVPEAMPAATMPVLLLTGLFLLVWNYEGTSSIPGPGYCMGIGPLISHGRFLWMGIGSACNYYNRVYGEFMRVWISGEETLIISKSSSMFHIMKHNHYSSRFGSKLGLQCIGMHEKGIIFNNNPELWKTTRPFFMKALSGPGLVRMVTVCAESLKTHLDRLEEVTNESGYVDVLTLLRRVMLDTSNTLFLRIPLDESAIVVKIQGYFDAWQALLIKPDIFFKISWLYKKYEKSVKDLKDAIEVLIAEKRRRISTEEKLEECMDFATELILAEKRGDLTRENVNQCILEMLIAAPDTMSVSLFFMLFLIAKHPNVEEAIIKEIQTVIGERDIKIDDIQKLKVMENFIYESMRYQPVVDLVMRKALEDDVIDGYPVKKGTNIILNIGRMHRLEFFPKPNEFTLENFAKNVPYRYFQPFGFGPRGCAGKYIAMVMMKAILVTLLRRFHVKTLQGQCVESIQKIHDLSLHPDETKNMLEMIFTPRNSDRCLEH
Briefly: Inhibition of aromatase activity in H295R cells at 5 uM. Type of series: cell-based. In outline: (§2)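 H295R cells cultured 24 h in DMEM-F12 with or without forskolin (25 µM). Compound (5, 10 or 15 µM) added 1 h before [1β-³H]androstenedione substrate (0.5 µM), then 2 h further exposure. Modified tritiated water release read-out as pmol ³H₂O/h/mg protein. Letrozole reference. Mean ± SEM of three experiments in triplicate.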

Series [6] deals with T1, Aromatase. Put plainly: Inhibition of aromatase activity in H295R cells at 10 uM. Type of series: cell-based. Summed up: as §2
In series [7] the target is T1, Aromatase. Briefly: Inhibition of aromatase activity in H295R cells at 15 uM. Format: cell-based. Summed up:
as §2

The target in another series is Tubulin (Homo sapiens) (UniProt P68371+Q9H4B7+P0DPH7+P68366+Q13509+Q71U36+P04350+Q3ZCM7+P07437+P68363+Q9BQE3+Q6PEY2+Q13885+Q9BVA1+Q9BUF5). Briefly: Microtubule disassembly in Ovcar3 cells at 5 uM. Type of series: functional, cell-based. The following applies: OVCAR-3. In outline:
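Ovcar-3 cells exposed 18 h to 5 µM (drug-free and vincristine 5 µM controls), fixed, stained with anti-β-tubulin antibody, and microtubule distribution examined by fluorescence microscopy.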

Structures are written as SMILES. Active and inactive are the calls of the source. The rule behind the calls is not given here. Bounds are passed on as bounds.

With `Oc1ccnc2ccc3[nH]ccc3c12`, the IC50 in the series on HepG2 [1], in the series on NCI-H295R, with OVCAR-3 [2], in the series with MCF7, in the series with ARO and in the series with A549 was greater than 50 µM each time. For the same compound, the IC50 with HT-29, in the series with PT-45, with 4T1, with BNL and with HeLa was greater than 50 µM each time.
In the case of `COC(=O)c1cc2c([nH]1)c(OC)cc1nc(-c3ccccc3)cc(O)c12`, the half-inhibitory concentration (IC50) in the series with HepG2 [1], in the series with NCI-H295R, with OVCAR-3 [2], in the series with MCF7, in the series with ARO and with A549 was greater than 50 µM in each case. The IC50 in the series on HT-29, in the series with PT-45, in the series on 4T1, with BNL and in the series with HeLa was greater than 50 µM throughout. The Activity with HepG2 [3] amounted to 15.4%; in the series with OVCAR-3 [4], 14.4%.
For `Oc1cc(-c2cccs2)nc2ccc3[nH]ccc3c12`, the IC50 is 10 µM in the series on HepG2 [1]; 5 µM with NCI-H295R; 25 µM with OVCAR-3 [2]; 7 µM in the series on MCF7; 7 µM in the series with ARO; 15 µM in the series on A549. Also, the IC50 in the series on HT-29 is 30 µM; in the series on PT-45 it was 8 µM; in the series with 4T1, 20 µM; in the series with BNL it was 8 µM; in the series on HeLa it was 6 µM. Moreover, the Activity in the series on HepG2 [3] is on record as 15.6%; in the series with OVCAR-3 [4], 17.5%.
In the case of `Oc1cc(-c2cccc(Br)c2)nc2ccc3[nH]ccc3c12`, the half-maximal inhibitory concentration (IC50) was found to be 6 µM in the series on HepG2 [1]; 5 µM in the series on NCI-H295R; 10 µM with OVCAR-3 [2]; 5 µM in the series on MCF7; 5 µM in the series with ARO; 6 µM in the series on A549. The half-inhibitory concentration (IC50) with HT-29 came to 9 µM; with PT-45 it was 6 µM; in the series with 4T1, 20 µM; with BNL it was 4 µM; in the series with HeLa, 5 µM. In addition, the Activity result on Aromatase [5] is given as “Not Active”; at Aromatase [6], “Not Active”; on Aromatase [7], “Not Active”; in the series with HepG2 [3], 40.3%; in the series on OVCAR-3 [4], 42.9%.
Regarding `Cc1cccc(-c2cc(O)c3c(ccc4[nH]ccc43)n2)c1`, the IC50 with HepG2 [1] amounted to 10 µM; in the series with NCI-H295R, 8 µM; in the series with OVCAR-3 [2], 20 µM; with MCF7, 7 µM; in the series with ARO it was 7 µM; in the series on A549, 6 µM. The 50% inhibitory concentration (IC50) in the series with HT-29 came to 8 µM; with PT-45 it was 7 µM; in the series with 4T1, 25 µM; in the series on BNL, 6 µM; in the series on HeLa, 6 µM. Besides, the Activity is 16% in the series with HepG2 [3] and 19.5% in the series on OVCAR-3 [4].
Take `N#Cc1ccc(-c2cc(O)c3c(ccc4[nH]ccc43)n2)cc1`: the half-inhibitory concentration (IC50) in the series with HepG2 [1] worked out at 10 µM; in the series on NCI-H295R, 30 µM; in the series with OVCAR-3 [2] it was 50 µM; in the series on MCF7, 50 µM; in the series with ARO, 40 µM; in the series with A549 it was 15 µM. For the same compound, the IC50 is greater than 50 µM in the series with HT-29; 20 µM in the series on PT-45; 25 µM in the series on 4T1; 15 µM in the series with BNL; 15 µM with HeLa. The Activity with HepG2 [3] was 21.5%; in the series with OVCAR-3 [4], 14.9%.
On to `N#Cc1cccc(-c2cc(O)c3c(ccc4[nH]ccc43)n2)c1`, for which the 50% inhibitory concentration (IC50) in the series with HepG2 [1] is 40 µM; in the series with NCI-H295R, greater than 50 µM; in the series on OVCAR-3 [2] it was greater than 50 µM; with MCF7, greater than 50 µM; in the series with ARO, 3 µM; in the series with A549, greater than 50 µM. In addition, the IC50 was greater than 50 µM with HT-29; 40 µM in the series on PT-45; greater than 50 µM in the series on 4T1; 40 µM in the series with BNL; 8 µM with HeLa. Besides, the Activity in the series with HepG2 [3] was found to be 17.3%; in the series on OVCAR-3 [4], 15%.
In the case of `O=[N+]([O-])c1cccc(-c2cc(O)c3c(ccc4[nH]ccc43)n2)c1`, the IC50 with HepG2 [1] was 30 µM; with NCI-H295R, 40 µM; with OVCAR-3 [2], greater than 50 µM; in the series on MCF7 it was greater than 50 µM; in the series with ARO, 39 µM; in the series with A549 it was 32 µM. The IC50 with HT-29 was greater than 50 µM; in the series on PT-45, 45 µM; in the series with 4T1, greater than 50 µM; in the series on BNL, greater than 50 µM; with HeLa, 25 µM. Besides, the Activity with HepG2 [3] was 15.8%; in the series with OVCAR-3 [4], 10%.
For `Nc1cccc(-c2cc(O)c3c(ccc4[nH]ccc43)n2)c1`, the IC50 worked out at 30 µM in the series on HepG2 [1]; 50 µM with NCI-H295R; 50 µM in the series on OVCAR-3 [2]; 15 µM in the series on MCF7; 30 µM in the series with ARO; 30 µM in the series on A549. Further, the IC50 was greater than 50 µM with HT-29; 8 µM with PT-45; 50 µM in the series with 4T1; greater than 50 µM in the series with BNL; 7 µM in the series on HeLa. The Activity with HepG2 [3] is 17.1%; in the series with OVCAR-3 [4], 14%.
Regarding `CC(=O)O[C@H]1C(=O)[C@@]2(C)[C@H]([C@H](OC(=O)c3ccccc3)[C@]3(O)C[C@H](OC(=O)[C@H](O)[C@@H](NC(=O)c4ccccc4)c4ccccc4)C(C)=C1C3(C)C)[C@]1(OC(C)=O)CO[C@@H]1C[C@@H]2O` [PACLITAXEL], the IC50 is 0.08 µM with NCI-H295R, 0.2 µM in the series with 4T1 and 0.2 µM in the series on BNL.
Consider `COc1cccc(-c2cc(O)c3c(ccc4[nH]ccc43)n2)c1`, for which the IC50 came out at 6 µM in the series on HepG2 [1]; 0.7 µM in the series on NCI-H295R; 7 µM with OVCAR-3 [2]; 2 µM in the series on MCF7; 1 µM in the series with ARO; 2 µM in the series on A549. The half-inhibitory concentration (IC50) was 6 µM in the series on HT-29; 0.7 µM with PT-45; 4 µM in the series with 4T1; 4 µM in the series with BNL; 0.7 µM with HeLa. Besides, the Activity entry at Aromatase [5] is “Not Active”; at Aromatase [6], “Not Active”; on Aromatase [7], “Not Active”; in the series with HepG2 [3] it was 49.3%; in the series on OVCAR-3 [4] it was 65.3%.
For the compound `CC[C@]1(O)C[C@H]2CN(CCc3c([nH]c4ccccc34)[C@@](C(=O)OC)(c3cc4c(cc3OC)N(C=O)[C@H]3[C@@](O)(C(=O)OC)[C@H](OC(C)=O)[C@]5(CC)C=CCN6CC[C@]43[C@@H]65)C2)C1` [VINCRISTINE], the IC50 with NCI-H295R worked out at 0.09 µM; with ARO, 0.0001 µM; with 4T1 it was 0.02 µM; with BNL, 0.08 µM. At Tubulin (Homo sapiens), the result was Active.
In the case of `Cc1cc(O)c2c(ccc3[nH]ccc32)n1`, the IC50 in the series with HepG2 [1], with NCI-H295R, in the series on OVCAR-3 [2], in the series on MCF7, in the series on ARO and with A549 was greater than 50 µM each time. Moreover, the IC50 in the series on HT-29, with PT-45, in the series on 4T1, in the series on BNL and in the series on HeLa was greater than 50 µM in each case.
For the compound `CCN(CC)CCn1ccc2c3c(O)cc(-c4ccccc4)nc3ccc21`, the IC50 in the series with HepG2 [1] came out at 7 µM; with NCI-H295R, 6 µM; in the series on OVCAR-3 [2], 18 µM; in the series with MCF7, 8 µM; with ARO it was 20 µM; with A549, 12 µM. The 50% inhibitory concentration (IC50) in the series with HT-29 was determined as 6 µM; with PT-45, 5 µM; with 4T1, 9 µM; in the series on BNL it was 5 µM; in the series with HeLa, 5 µM. Besides, the Activity turned out to be 15.1% with HepG2 [3] and 16.6% with OVCAR-3 [4].

For orientation: IC50 means the point on the concentration scale where inhibition reaches its midpoint. A low value points to greater potency in that assay.
